Results taken from ChEMBL document CHEMBL3526127, “Absorption, elimination, and metabolism of CS-1036, a novel α-amylase inhibitor in rats and monkeys, and the relationship between gastrointestinal distribution and suppression of glucose absorption” (Drug Metab Dispos, 2013).

Columns and labels:
Rattus norvegicus [1] = test: Total drug excretion in F344 rat at 1 mg/kg, po administered as single dose after 0 to 168 hrs by scintillation counting method; format: ADME, organism-based; design: dose 1 mg/kg, route oral; details: in vivo
In short: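 Fasted F344 rats (n = 4) received [14C]-labelled drug at 1 mg/kg (41.9 µCi/kg), iv via tail vein or oral. They were housed in metabolic cages. Urine and feces were collected to 168 h, and expired CO2 was trapped in 2-aminoethanol/2-methoxyethanol to 48 h. Radioactivity was counted by liquid scintillation, feces after homogenization. Results are % of dose.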

Rattus norvegicus [2] = test: Total drug excretion in bile duct cannulated F344 rat at 1 mg/kg, po administered as single dose after 0 to 48 hrs by scintillation counting method; format: ADME, organism-based; design: dose 1 mg/kg, route oral; details: in vivo
In short: (§1)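 Under ether anesthesia, the common bile duct of fasted F344 rats was cannulated. After recovery, rats received 1 mg/kg (41.9 µCi/kg) of the 14C-labelled compound iv or by oral gavage (n = 4). They were kept in Bollman cages, and bile was collected at 0–6, 6–24, 24–30 and 30–48 h at 4°C. Radioactivity was measured by liquid scintillation counting as % of dose.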

[3] = Drug metabolism in human kidney S9 fractions at 0.42 uCi/ml assessed as metabolite formation in presence of NADPH after 1 hr at 37 degC by LC-MS/MS method; format: ADME, tissue-based; details: s9, 1 h
[4] = Drug excretion in F344 rat urine at 1 mg/kg, po administered as single dose after 0 to 48 hrs by scintillation counting method; format: ADME, organism-based; design: dose 1 mg/kg, route oral; details: in vivo
In short: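 Fasted F344 rats (152–156 g iv via tail vein; 154–159 g oral; n = 4) received [14C]-labelled drug at 1 mg/kg (41.9 µCi/kg). Animals were kept in metabolic cages; urine and feces were collected to 168 h, and expired CO2 was trapped in 2-aminoethanol/2-methoxyethanol (1:1) to 48 h. Samples were counted by liquid scintillation (feces homogenized). Results are % of dose, mean ± S.D.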

[5] = Drug excretion in F344 rat urine at 1 mg/kg, po administered as single dose after 24 hrs by scintillation counting method; format: ADME, organism-based; design: dose 1 mg/kg, route oral; details: in vivo
In short: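 [14C]-labelled drug (1 mg/kg, 42.2 µCi/kg) was given orally to fasted F344 rats (164–168 g, n = 3). Urine and feces were collected to 24 h; feces were homogenized in 9 volumes of water, combusted and counted. Parent fraction came from the excreted radioactivity times the radio-HPLC (HILIC) peak-area ratio; mean ± S.D.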

[6] = Drug metabolism in po dosed monkey urine assessed as 1,4-dideoxy-1,4-imino-D-arabinitol formation by LC-MS/MS method; details: cynomolgus monkey, in vivo
Rattus norvegicus [7] = test: Total drug excretion in bile duct cannulated F344 rat at 1 mg/kg, iv administered as single dose after 0 to 48 hrs by scintillation counting method; format: ADME, organism-based; design: dose 1 mg/kg, route intravenous; details: in vivo; in short: as §1
[8] = Oral bioavailability in F344 rat at 0.3 mg/kg administered as single dose by LC-MS/MS method; format: ADME, organism-based; details: in vivo
In short: (§2)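 Male F344 rats (146–185 g) and male cynomolgus monkeys (3.48–4.29 kg), n = 4 each, fasted overnight, received single iv or oral doses of 0.3, 1.0, 3.0 or 10.0 mg/kg. Monkeys had 2-week washouts between doses. Plasma was sampled to 48 h and assayed by LC-MS/MS with deuterated internal standard. Noncompartmental analysis: tmax observed; t1/2 by regression on ≥3 terminal log points; Vss = dose·AUMC/(AUC0–inf)²; Foral = oral/iv AUC0–inf at the same dose.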

[9] = Oral bioavailability in F344 rat at 10 mg/kg administered as single dose by LC-MS/MS method; format: ADME, organism-based; details: in vivo; in short: as §2
[10] = AUClast in F344 rat at 0.3 mg/kg, iv administered as single dose by LC-MS/MS method; format: ADME, organism-based; design: time 0 - last, dose 0.3 mg/kg, route intravenous; details: plasma
In short: (§3)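 Fasted male F344 rats (146–185 g) or male cynomolgus monkeys (3.48–4.29 kg), n = 4 per dose, given single iv or oral dose of 0.3, 1.0, 3.0 or 10.0 mg/kg; monkeys dosed with 2-week washouts. Blood sampled to 48 h; plasma stored frozen. LC-MS/MS with deuterated internal standard. Noncompartmental analysis: AUClast by trapezoidal rule; AUC0–inf = AUClast + Ctz/terminal rate constant; mean ± S.D.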

[11] = Cmax in cynomolgus monkey at 1 mg/kg, po administered as single dose by LC-MS/MS method; format: ADME, organism-based, Macaca fascicularis; design: dose 1 mg/kg, route oral; details: in vivo
In short: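 Fasted male F344 rats (146–185 g) and cynomolgus monkeys (3.48–4.29 kg), n = 4 each, received a single oral dose; monkeys had 2-week washouts. Plasma sampled up to 48 h, stored at […], assayed by LC-MS/MS with a deuterated internal standard. Cmax taken from observed data by noncompartmental analysis; mean ± S.D. (n = 3 or 4).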

[12] = Half life in cynomolgus monkey at 1 mg/kg, po administered as single dose by LC-MS/MS method; format: ADME, organism-based, Macaca fascicularis; design: dose 1 mg/kg, route oral; details: in vivo; in short: as §2
[13] = AUClast in cynomolgus monkey at 1 mg/kg, iv administered as single dose by LC-MS/MS method; format: ADME, organism-based, Macaca fascicularis; design: time 0 - last, dose 1 mg/kg, route intravenous; details: plasma; in short: as §3
[14] = Half life in F344 rat at 10 mg/kg, iv administered as single dose by LC-MS/MS method; format: ADME, organism-based; design: dose 10 mg/kg, route intravenous; details: in vivo
In short: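 Fasted male F344 rats (146–185 g, n = 4 per dose) received single i.v. CS-1036. Plasma was sampled up to 48 h and analysed by LC-MS/MS. t1/2 came from noncompartmental regression of three or more log-transformed terminal-phase points. Mean ± S.D.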

[15] = AUC (0 to infinity) in F344 rat at 0.3 mg/kg, po administered as single dose by LC-MS/MS method; format: ADME, organism-based; design: time infinity, dose 0.3 mg/kg, route oral; details: plasma; in short: as §3
[16] = Tmax in F344 rat at 3 mg/kg, po administered as single dose by LC-MS/MS method; format: ADME, organism-based; design: dose 3 mg/kg, route oral; details: in vivo; in short: as §2
[17] = Tmax in cynomolgus monkey at 0.3 mg/kg, po administered as single dose by LC-MS/MS method; format: ADME, organism-based, Macaca fascicularis; design: dose 0.3 mg/kg, route oral; details: in vivo; in short: as §2
[18] = AUClast in cynomolgus monkey at 1 mg/kg, po administered as single dose by LC-MS/MS method; format: ADME, organism-based, Macaca fascicularis; design: time 0 - last, dose 1 mg/kg, route oral; details: plasma; in short: as §3
[19] = AUClast in F344 rat at 0.3 mg/kg, po administered as single dose by LC-MS/MS method; format: ADME, organism-based; design: time 0 - last, dose 0.3 mg/kg, route oral; details: plasma; in short: as §3
[20] = AUClast in F344 rat at 3 mg/kg, po administered as single dose by LC-MS/MS method; format: ADME, organism-based; design: time 0 - last, dose 3 mg/kg, route oral; details: plasma; in short: as §3
[21] = AUC (0 to infinity) in F344 rat at 3 mg/kg, iv administered as single dose by LC-MS/MS method; format: ADME, organism-based; design: time infinity, dose 3 mg/kg, route intravenous; details: plasma; in short: as §3
[22] = Half life in F344 rat at 0.3 mg/kg, po administered as single dose by LC-MS/MS method; format: ADME, organism-based; design: dose 0.3 mg/kg, route oral; details: in vivo
[23] = AUC (0 to infinity) in cynomolgus monkey at 1 mg/kg, po administered as single dose by LC-MS/MS method; format: ADME, organism-based, Macaca fascicularis; design: dose 1 mg/kg, route oral, time infinity; details: plasma; in short: as §3
[24] = AUClast in cynomolgus monkey at 10 mg/kg, iv administered as single dose by LC-MS/MS method; format: ADME, organism-based, Macaca fascicularis; design: time 0 - last, dose 10 mg/kg, route intravenous; details: plasma; in short: as §3

For `C[C@H]1O[C@@H](O[C@H]2[C@H](O)[C@@H](O)[C@@H](O[14C@H]3[14C@H](O)[14CH2]N[14C@@H]3[14CH2]O)O[C@@H]2CO)[C@H](O)[C@@H](O)[C@@H]1O`, the Drug excretion (Rattus norvegicus [1]) was 97.94%, the Drug excretion (Rattus norvegicus [2]) was 0.59% and the Drug metabolism [3] was “metabolite_not_detected”. The Drug excretion [4] was 13.34%, the Drug excretion [5] was 1.4% and the Drug metabolism [6] was “metabolite_detected”. For the same compound, the Drug excretion (Rattus norvegicus [7]) was 0.37%.

In the case of `C[C@H]1O[C@@H](O[C@H]2[C@H](O)[C@@H](O)[C@@H](O[C@H]3[C@H](O)CN[C@@H]3CO)O[C@@H]2CO)[C@H](O)[C@@H](O)[C@@H]1O`, the bioavailability [8] is reported as 2.44%, the bioavailability [9] is reported as 2.03% and the AUC(0-t) [10] is reported as 1860 ng·h/mL. It also gave a Cmax [11] of 15.3 ng/mL, a half-life [12] of 1.29 h and an AUC(0-t) [13] of 5870 ng·h/mL. It also gave a half-life [14] of 21.5 h, an AUC(0-inf) [15] of 45.6 ng·h/mL and a Tmax [16] of 0.375 h. For the same compound, the Tmax [17] was 1.75 h, the AUC(0-t) [18] was 52 ng·h/mL and the AUC(0-t) [19] was 42.1 ng·h/mL. It also gave an AUC(0-t) [20] of 324 ng·h/mL, an AUC(0-inf) [21] of 18800 ng·h/mL and a half-life [22] of 2.69 h. It also gave an AUC(0-inf) [23] of 57.9 ng·h/mL and an AUC(0-t) [24] of 74300 ng·h/mL.
